Data published in ChEMBL document CHEMBL1157151, “Design and synthesis of N-(3,5-difluoro-4-hydroxyphenyl)benzenesulfonamides as aldose reductase inhibitors” (Bioorg Med Chem, 2008).
pIC50: −log10 of the molar value.

Key:
[1] = biological target: Aldo-keto reductase family 1 member B1 (Rattus norvegicus, UniProt P07943); test: Inhibition of aldose reductase in rat lenses
Procedure, shortened: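 Activity read spectrophotometrically as NADPH oxidation. Five concentrations; IC50 by least-squares fit of linear portion of log(dose)–response curve; triplicate.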

[2] = Antioxidant activity assessed as inhibition of DOPC liposomes; assay type: functional
Procedure, shortened: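 Unilamellar DOPC liposomes (final 0.8 mM) in 20 mM phosphate buffer pH 7.4 incubated with test compound (10–300 µM) and AAPH initiator (final 10 mM), 50 °C, 80 min. Lipid hydroperoxides extracted with CHCl₃/MeOH (2:1) containing BHT, measured by thiocyanate method at 500 nm against cumene hydroperoxide calibration. IC50 by least-squares fit of linear part of semilog % inhibition plot; triplicate.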

[3] = DPPH radical scavenging activity; assay type: functional
Procedure, shortened: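 Compound in ethanol mixed with ethanolic DPPH; final 0.2–0.0125 mM compound, 0.2 mM DPPH. Absorbance loss at 517 nm followed. IC50 from nine concentrations at 270 min steady state; EC50 = IC50/[DPPH]. Initial rate from linear absorbance decrease over first 30 s at equimolar 0.2 mM. Triplicate.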

Jejunum [4] = test: Apparent permeability from serosal to mucosal side in Wistar rat jejunum; assay type: functional, tissue-based
Procedure, shortened: (§1)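 Jejunum from starved male Wistar rats (250–320 g), 1 cm² exposed, in side-by-side diffusion chambers; 25 min preincubation. Donor: 0.479 mM compound, 10 µM fluorescein paracellular marker, glucose or mannitol in Ringer buffer, applied mucosal (M–S) or serosal (S–M). Acceptor sampled every 25 min to 175 min. Viability checked by PD, Isc, TEER. HPLC-UV 220 nm, fluorescein by fluorescence. Papp calculated.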

Jejunum [5] = test: Apparent permeability from mucosal to serosal side in Wistar rat jejunum; assay type: functional, tissue-based; procedure, shortened: as §1
Jejunum [6] = test: Ratio of permeability from serosal to mucosal over mucosal to serosal side of the Wistar rat jejunum

| pIC50 [1] | SMILES | pIC50 [2] | pIC50 [3] | permeability (Jejunum [4]) [×10⁻⁶ cm/s] | permeability (Jejunum [5]) [×10⁻⁶ cm/s] | Ratio (Jejunum [6]) |
| --- | --- | --- | --- | --- | --- | --- |
| 4.81 | COc1ccc(S(=O)(=O)Nc2cc(F)c(O)c(F)c2)cc1 |  |  |  |  |  |
|  | Cc1c(C)c2c(c(C)c1O)CCC(C)(C(=O)O)O2 (centres undefined) [TROLOX] | 4.03 | 4.43 |  |  |  |
| 4.85 | Nc1ccc(S(=O)(=O)Nc2cc(F)c(O)c(F)c2)cc1 |  |  |  |  |  |
| 4.35 | O=[N+]([O-])c1ccc(S(=O)(=O)Nc2cc(F)c(O)c(F)c2)cc1 |  |  |  |  |  |
|  | CC(/C=C1\SC(=S)N(CC(=O)O)C1=O)=C\c1ccccc1 |  |  | 10.9 | 4.34 | 2.5 |

| SMILES | pIC50 [1] | pIC50 [2] | pIC50 [3] | permeability (Jejunum [4]) [×10⁻⁶ cm/s] | permeability (Jejunum [5]) [×10⁻⁶ cm/s] | Ratio (Jejunum [6]) |
| --- | --- | --- | --- | --- | --- | --- |
| O=S(=O)(Nc1cc(F)c(O)c(F)c1)c1ccccc1 | 4.48 | 4.02 | 4.31 | 2.91 | 6.34 | 0.46 |
